Experimental data reported in ChEMBL document CHEMBL2040850, “Indole based cyclooxygenase inhibitors: synthesis, biological evaluation, docking and NMR screening” (Eur J Med Chem, 2012).
Active and inactive are the calls of the source. The rule behind the calls is not given here.

What was measured:
[1] = molecular target: Prostaglandin G/H synthase 1 (Ovis aries) (UniProt P05979); assay: Inhibition of ovine COX1 assessed as PGE2 formation at 50 uM by enzyme immunoassay
[2] = molecular target: T1, Prostaglandin G/H synthase 2 (Ovis aries) (UniProt P79208); assay: Reversible binding affinity to sheep placenta COX2 at 300 uM by STD-NMR spectroscopy
T1 sequence (whole entry): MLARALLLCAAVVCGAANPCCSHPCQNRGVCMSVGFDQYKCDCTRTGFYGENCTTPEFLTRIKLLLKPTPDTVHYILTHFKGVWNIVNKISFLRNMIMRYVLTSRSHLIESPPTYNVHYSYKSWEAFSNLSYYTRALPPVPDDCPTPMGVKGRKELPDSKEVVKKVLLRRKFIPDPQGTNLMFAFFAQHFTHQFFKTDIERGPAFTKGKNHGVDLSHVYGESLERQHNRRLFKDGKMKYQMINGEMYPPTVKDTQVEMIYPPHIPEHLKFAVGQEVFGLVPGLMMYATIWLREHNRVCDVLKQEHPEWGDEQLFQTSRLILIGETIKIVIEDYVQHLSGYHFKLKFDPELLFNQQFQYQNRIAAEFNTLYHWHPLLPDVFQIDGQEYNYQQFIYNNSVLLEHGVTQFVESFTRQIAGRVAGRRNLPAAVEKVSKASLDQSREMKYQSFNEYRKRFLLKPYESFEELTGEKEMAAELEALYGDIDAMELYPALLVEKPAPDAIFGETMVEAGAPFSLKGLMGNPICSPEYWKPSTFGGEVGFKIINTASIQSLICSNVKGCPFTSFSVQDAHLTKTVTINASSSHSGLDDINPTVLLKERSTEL
Method in brief: (§1)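 STD-NMR of ligand binding to COX-1 (ram seminal vesicle) or COX-2 (sheep placenta) in 80 mM Tris–HCl pH 8.0 with 0.1% Tween 20 and 300 µM DDC. Final mixture was about 3 µM enzyme and 300 µM ligand, added from a 2 mM DMSO-d6 stock. Protein irradiated at -300 Hz with 51 shaped 90° pulses (2.5 s total saturation), 20 ms spin-lock filter, 1024 transients.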

[3] = molecular target: T2, Prostaglandin G/H synthase 1 (Ovis aries) (UniProt P05979); conditions: 1 uM
T2 sequence (whole entry): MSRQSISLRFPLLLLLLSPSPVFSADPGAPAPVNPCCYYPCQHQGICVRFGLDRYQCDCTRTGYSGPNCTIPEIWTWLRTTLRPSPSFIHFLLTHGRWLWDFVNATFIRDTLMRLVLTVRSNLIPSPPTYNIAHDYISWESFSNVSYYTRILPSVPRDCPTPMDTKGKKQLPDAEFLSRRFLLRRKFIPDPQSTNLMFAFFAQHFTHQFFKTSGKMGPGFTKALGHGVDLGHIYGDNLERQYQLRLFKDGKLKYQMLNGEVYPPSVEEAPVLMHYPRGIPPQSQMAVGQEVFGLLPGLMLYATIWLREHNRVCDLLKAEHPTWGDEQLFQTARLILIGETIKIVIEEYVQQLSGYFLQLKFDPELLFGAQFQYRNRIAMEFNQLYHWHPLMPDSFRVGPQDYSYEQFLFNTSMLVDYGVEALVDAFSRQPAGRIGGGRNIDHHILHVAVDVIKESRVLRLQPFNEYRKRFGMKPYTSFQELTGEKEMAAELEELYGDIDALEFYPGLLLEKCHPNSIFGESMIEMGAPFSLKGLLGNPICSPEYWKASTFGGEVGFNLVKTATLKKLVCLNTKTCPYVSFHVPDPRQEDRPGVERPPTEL

[4] = molecular target: Prostaglandin G/H synthase 2 (Homo sapiens) (UniProt P35354); assay: Inhibition of human COX2 assessed as PGE2 formation at 100 uM by enzyme immunoassay
[5] = molecular target: T3, Prostaglandin G/H synthase 2 (Homo sapiens) (UniProt P35354); assay: Inhibition of recombinant human COX2 assessed as PGF2alpha formation at 50 uM by enzyme immunoassay
T3 sequence (whole entry): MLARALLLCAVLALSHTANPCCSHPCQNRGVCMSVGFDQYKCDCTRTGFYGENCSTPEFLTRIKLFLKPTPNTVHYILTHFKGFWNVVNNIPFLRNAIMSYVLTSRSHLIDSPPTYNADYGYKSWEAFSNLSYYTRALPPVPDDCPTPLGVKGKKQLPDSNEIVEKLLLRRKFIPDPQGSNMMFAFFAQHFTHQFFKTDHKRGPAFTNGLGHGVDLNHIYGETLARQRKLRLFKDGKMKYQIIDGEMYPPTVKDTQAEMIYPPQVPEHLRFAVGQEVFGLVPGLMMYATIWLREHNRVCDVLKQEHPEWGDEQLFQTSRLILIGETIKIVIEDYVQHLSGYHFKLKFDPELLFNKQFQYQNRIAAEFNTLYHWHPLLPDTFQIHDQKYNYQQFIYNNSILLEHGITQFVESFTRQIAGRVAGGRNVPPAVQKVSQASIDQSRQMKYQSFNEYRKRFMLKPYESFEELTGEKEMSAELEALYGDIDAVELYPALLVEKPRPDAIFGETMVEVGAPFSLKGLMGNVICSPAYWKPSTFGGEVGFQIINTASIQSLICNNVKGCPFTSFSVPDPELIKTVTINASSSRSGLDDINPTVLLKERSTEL

[6] = molecular target: T2, Prostaglandin G/H synthase 1 (Ovis aries); assay: Reversible binding affinity to ram seminal vesicle COX1 at 300 uM by STD-NMR spectroscopy
Method in brief: as §1

[7] = molecular target: Prostaglandin G/H synthase 2 (Homo sapiens) (UniProt P35354); assay: Inhibition of recombinant human COX2 assessed as PGE2 formation at 100 uM by enzyme immunoassay

Row | SMILES | inhibition [1] | inhibition [4] | inhibition [5] | further results
1 | NS(=O)(=O)c1ccc2[nH]c(Cc3ccc(F)cc3)c(Cc3ccc(F)cc3)c2c1 | 18% |  |  | Activity [2]: Active
2 | COc1ccc2c(c1)c(CC(=O)O)c(C)n2C(=O)c1ccc(Cl)cc1 |  |  |  | inhibition [3]: 46%
3 | CS(=O)(=O)c1ccc2c(c1)c(Cc1ccc(F)cc1)cn2C=CCC(F)(F)F (mixture of isomers) | 8% | 18% | 12% | 
4 | CS(=O)(=O)c1ccc2[nH]cc(Cc3ccc(Cl)cc3)c2c1 |  | 24% |  | 
5 | NS(=O)(=O)c1ccc2[nH]cc(Cc3ccc(F)cc3)c2c1 | 40% | 20% | 32% | Activity [6]: Active
6 | CS(=O)(=O)c1ccc2c(c1)c(Cc1ccc(F)cc1)cn2CC(O)CC(F)(F)F (stereo not given) | 14% | 9% |  | 
7 | CS(=O)(=O)c1ccc2[nH]c(Cc3ccc(Br)cc3)c(Cc3ccc(Br)cc3)c2c1 |  |  |  | inhibition [7]: inactive
8 | CS(=O)(=O)c1ccc2[nH]c(Cc3ccc(Cl)cc3)c(Cc3ccc(Cl)cc3)c2c1 | 25% |  | 24% | inhibition [7]: inactive
9 | CS(=O)(=O)c1ccc2c(c1)c(Cc1ccc(Cl)cc1)cn2CC(O)CC(F)(F)F (stereo not given) | 8% | 34% | 20% | 
10 | CS(=O)(=O)c1ccc2[nH]cc(Cc3ccc(Br)cc3)c2c1 |  | 26% |  | 
11 | NS(=O)(=O)c1ccc2[nH]c(Cc3ccc(Br)cc3)c(Cc3ccc(Br)cc3)c2c1 | 35% |  |  | 
12 | NS(=O)(=O)c1ccc(Cc2c[nH]c3ccc(Br)cc23)cc1 | 11% | 27% | 22% | 
13 | CS(=O)(=O)c1ccc2c(c1)c(Cc1ccc(Br)cc1)cn2CC(O)CC(F)(F)F (stereo not given) | 12% | 15% | 23% | 
14 | CS(=O)(=O)c1ccc2c(c1)c(Cc1ccc(Cl)cc1)cn2C=CCC(F)(F)F (mixture of isomers) | 11% | 23% |  | 
15 | NS(=O)(=O)c1ccc2[nH]cc(Cc3ccc(Cl)cc3)c2c1 | 21% | 31% | 32% | 
16 | NS(=O)(=O)c1ccc2[nH]c(Cc3ccc(Cl)cc3)c(Cc3ccc(Cl)cc3)c2c1 | 41% |  |  | 
17 | CS(=O)(=O)c1ccc2[nH]c(Cc3ccc(F)cc3)c(Cc3ccc(F)cc3)c2c1 |  |  |  | inhibition [7]: inactive
18 | NS(=O)(=O)c1ccc2[nH]cc(Cc3ccc(Br)cc3)c2c1 | 19% |  | 23% | 
19 | CS(=O)(=O)c1ccc2c(c1)c(Cc1ccc(Br)cc1)cn2C=CCC(F)(F)F (mixture of isomers) | 20% | 19% | 21% | 
